Screening results deposited in PubChem BioAssay by several laboratories.
Rows were chosen to be rich in hits. Some 2.5% of all compounds tested hit in one or more screens of this group.
MC4R antag cAMP: MC4R antagonists of cAMP signaling, primary screen, cell-based, TR-FRET, antagonist arm of biased-ligand search | Melanocortin receptor 4 (Homo sapiens), P32245 | MC4R-expressing cells, MTII-stimulated cAMP, LANCE TR-FRET | inhibition, % at 6.5 µM | 360,000 compounds, 0.48% hits;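 active = inhibition above its plate's cutoff, the mean of tested wells on that plate plus 3 SD, cut at about 29% in these data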;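 note: 0% = Melanotan II alone and 100% = Melanotan II plus saturating MCL0020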
Target sequence (P32245 whole entry, looked up): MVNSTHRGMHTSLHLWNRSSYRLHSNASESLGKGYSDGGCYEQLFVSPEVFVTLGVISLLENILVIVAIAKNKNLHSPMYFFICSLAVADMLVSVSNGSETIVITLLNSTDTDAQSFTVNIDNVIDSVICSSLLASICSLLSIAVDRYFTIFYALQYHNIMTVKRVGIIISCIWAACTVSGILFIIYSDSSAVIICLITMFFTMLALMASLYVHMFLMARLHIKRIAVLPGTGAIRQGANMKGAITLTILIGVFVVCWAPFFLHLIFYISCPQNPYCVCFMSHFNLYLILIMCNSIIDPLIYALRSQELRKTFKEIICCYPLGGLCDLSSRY
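Assay system: U2OS cells stably expressing human melanocortin 4 receptor (MC4R) / Dosing: 6.5 µM / Timing: compound 30 min, challenge 1 h, detection 1 h / Measured by: Eu-cAMP/anti-cAMP TR-FRET, emission 671 nm / Replicates: singlicate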
A1 inh: caspase 3/7 activation in MEF A1-2A-BIM cells, primary screen, A1 inhibitor project, cell-based, luminescence, HTS | Caspase-Glo 3/7 luminescence, 3 h; percent of clofoctol response, vehicle zero | caspase activation, % (no concentration beside the values) | 330,000 compounds, 0.066% hits;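 active = over half of replicate activation scores above 10%, or exactly half above 10 with the replicate mean above 10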
NALP1 inh: NALP1 inflammasome inhibitors in reconstituted yeast, colorimetric, S. cerevisiae, triplicate retest; S. cerevisiae NALP1/ASC/caspase-1 growth, X-gal OD620, 72 h; inhibition, % at 10 µM; 280,000 compounds, 0.61% hits; AID 2071, 2009; in the data active = inhibition mostly above about 24%, no sharp cut-off; inactive = mostly below about 32%
TbMetRS inhib: T. brucei MetRS inhibitors, primary screen, biochemical, luminescence. methionyl-tRNA synthetase (Trypanosoma brucei brucei). purified T. brucei MetRS, ATP depletion, Kinase-Glo luminescence. inhibition, % at 11.9 µM. 360,000 compounds, 0.4% hits. AID 624268, 2012;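 active = inhibition above a per-plate cutoff of the control wells' mean inhibition plus 3 SD, cut at about 5.5% in these data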;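 note: 0% = DMSO wells median and 100% = median of wells with control inhibitor compound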
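assay system = parasite MetRS enzyme | timing = 15 min preincubation, 2 h reaction, all 25 °C | evaluation = percent inhibition relative to median high and low control wells | medium = HEPES buffer containing pyrophosphatase, BSA, spermine, DTT | compound = single dose, 11.9 µM final nominal, 0.9% final DMSO | detection = Kinase-Glo luminescence, ATP depletion format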
NALP3 yeast inh: NALP3 inflammasome inhibitors in reconstituted yeast, primary screen, luminescence, uHTS | Yeast reconstituted NLRP3/ASC/caspase-1, beta-gal luminescence, 24 h | inhibition, % at 10 µM | 330,000 compounds, 0.39% hits | AID 2825, 2010;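 active = inhibition of 50% or more; inactive = inhibition below 50%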;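 note: plate controls were induced DMSO wells for no effect and uninduced yeast grown without galactose for full effect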
MC4R ag barr: MC4R agonists recruiting beta-arrestin, primary screen, cell-based, luminescence, agonist arm of biased-ligand search; Melanocortin receptor 4 (Homo sapiens), P32245; 360,000 compounds, 0.98% hits; U2OS MC4R beta-arrestin complementation; percent of melanotan II response, DMSO zero; activation, % at 8.9 µM; AID 540308, 2011;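 active = activation above a per-plate cutoff, the mean activation of sample wells on that plate plus 3 SD, cut at about 8% in these data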
NALP3 yeast conf: NALP3 inhibitors retested in yeast, confirmation, luminescence, single concentration. shares compounds with NALP3 yeast inh. inhibition, % at 10 µM. AID 435006, 2010. 1,300 compounds, 81% hits. yeast expressing human NALP3; in the data active = inhibition above about 48%
Casp1-ASC yeast: CASP1-PYCARD signaling inhibition in yeast, confirmatory test, counterassay for NLRP3 inhibitor program, one-dose | shares compounds with NALP3 yeast inh | yeast expressing Caspase-1-ASC, luminescence counter screen | inhibition, % at 10 µM | 1,000 compounds, 66% hits
NALP3 yeast rt: NALP3 inhibitors in yeast, repeat test, confirmation, luminescence, single concentration, retest. yeast expressing human NALP3, luminescence read-out. AID 488794, 2010. shares compounds with NALP3 yeast inh. inhibition, % at 10 µM. 1,000 compounds, 53% hits
Active calls of the source: *; / = no result given; + = active, no number. Cut-off read from the data, not from the text of the source, unless noted: active = inhibition above about 50%; inactive = the rest.

SMILES | MC4R antag cAMP | A1 inh | NALP1 inh | TbMetRS inhib | NALP3 yeast inh | MC4R ag barr | NALP3 yeast conf | Casp1-ASC yeast | NALP3 yeast rt
O=C1CC(c2ccccc2)CC2=C1C(c1ccccn1)Nc1ccccc1N2 (centres undefined) | 0.1 | 0.1 | 8.5 | -1.2 | 4.0 | -2.3 | / | / | /
Cc1ccc(SCC(=O)Nc2ccc(N3CCOCC3)cc2)cc1C | -1.7 | -0.4 | / | -0.4 | 22.4 | -1.4 | / | / | /
CC(C)(C)OC(=O)C[C@@H]1C/C=C\C[C@H](CC(=O)N(CCO)Cc2ccccc2)C(=O)N[C@H](Cc2ccccc2)COC1=O | 6.4 | -0.6 | / | 0.1 | 3.7 | -2.1 | / | / | /
CCn1c(C)csc1=NC(=O)c1ccccc1 | -3.1 | 0.2 | -3.5 | -0.6 | 53.4* | 0.4 | 60.6* | 47.9 | 43.7
CC1(C)[C@@H](O)CC[C@]2(C)C3C(O)C=C4[C@H]5C[C@@](C)(C(=O)O)CC[C@]5(C)CC[C@]4(C)[C@]3(C)CC[C@@H]12 (some centres undefined) | / | 0.7 | / | / | 60.1* | / | 70.3* | / | /
Cc1ccc(C(=O)N(Cc2sccc2C)C2CCS(=O)(=O)C2)cc1 (centres undefined) | 14.6 | 0.4 | 6.9 | -0.3 | 16.7 | -0.2 | / | / | /
Cn1c(N)c(C(C[N+](=O)[O-])c2ccccc2Cl)c(=O)n(C)c1=O (centres undefined) | 7.9 | -0.4 | / | 0.5 | 36.9 | 1.8 | / | / | /
C(=C\c1ccccc1)/CSc1nnc(-c2cccnc2)o1 | 5.2 | -0.4 | 8.7 | -0.8 | 52.3* | -1.5 | 44.9 | 47.2 | 37.1
COc1cccc(OC)c1C(=O)Nc1nc2ccc([N+](=O)[O-])cc2s1 | 2.8 | 0.7 | 7.0 | -0.5 | 54.8* | -1.1 | 74.2* | / | /
COc1cccc2cc(C(=O)c3ccccc3)oc12 | 15.6 | -5.9 | -9.1 | -0.4 | 50.1* | -2.1 | 33.8 | / | /
c1ccc(CSc2nnc(-c3cccs3)n2Cc2ccco2)cc1 | 17.0 | 0.2 | -9.6 | -0.1 | -103.1 | -1.8 | -1.6 | / | /
Cc1ccc(SCCNC(=S)Nc2cc(C)cc(C)c2)cc1 | -1.0 | -0.2 | 15.2 | -0.8 | 54.9* | 0.8 | 61.1* | 50.4* | 37.5
COCCCN1C(=O)C(CC(=O)NC2CCCCC2)CC(C(=O)N2CCOCC2)=C1C (centres undefined) | 0.5 | / | / | -0.5 | / | 0.4 | / | / | /
COc1ccc(C(=O)/C=C/c2ccc(O)cc2)c(O)c1C/C=C(\C)CCC=C(C)C | -2.4 | / | / | 0.0 | 37.1 | 1.0 | / | / | /
C[C@]12CCC3C(CC[C@H]4CC(O)CC[C@]34C)C1CC/C2=N/NC(=O)c1ccncc1 (some centres undefined) | -7.3 | 0.7 | 19.6 | -0.6 | 56.4* | -0.8 | 80.5* | 55.1* | 44.4
O=C(CSc1cccc(C(F)(F)F)c1)Nc1ccc(N2CCOCC2)cc1 | 11.9 | 1.2 | / | -0.3 | 16.1 | -0.2 | / | / | /
Cc1ccc(C(C[N+](=O)[O-])c2c(N)n(C)c(=O)n(C)c2=O)cc1 (centres undefined) | 5.8 | 0.0 | + | -0.3 | 70.2* | 1.6 | 63.6* | 78.2* | 52.7*
CC(C)COc1ccc(CSCCNC(=S)Nc2ccccc2)cc1 | -3.3 | -1.1 | 13.7 | -0.7 | 53.2* | 1.6 | 80.4* | 58.0* | 41.2
CC(C)(C)c1ccc(C(=O)NC(=O)COC(=O)CCS(=O)(=O)c2ccccc2)cc1 | 3.7 | -1.0 | / | -0.4 | 4.2 | -0.4 | / | / | /
COc1ccc(/C=C/C(=O)c2ccc([N+](=O)[O-])o2)cc1OC | / | 1.6 | / | / | 50.2* | / | 53.8* | 80.0* | 57.8*
C=C(Cl)COc1ccc2c(CC)cc(=O)oc2c1 | -1.8 | 0.2 | 2.4 | -0.6 | 50.8* | -1.1 | 44.1 | 64.3* | 56.4*
Brc1ccc2c(c1)CN1CCCC1=N2 | 9.7 | -0.2 | 18.7 | 1.1 | 62.8* | -2.0 | 80.4* | 53.0* | 51.0*
CCO[C@@H]1OC(C(=O)NCc2nc3ccccc3[nH]2)=C[C@H](C2CC2)[C@H]1CCCO | 4.7 | -0.1 | -1.0 | 5.3 | -3.8 | -0.9 | / | / | /
CNC(=O)c1c(O)c2cccc3c2n(c1=O)CC3 | 12.7 | -1.8 | / | -0.3 | 53.7* | -1.4 | 60.0* | 40.5 | 36.5
CC1(C(=O)NS(=O)(=O)c2ccccc2C(F)(F)F)CCN1C(=O)CCc1ccccc1 (centres undefined) | 10.6 | / | / | 0.2 | / | 1.4 | / | / | /
SMILES | MC4R antag cAMP | A1 inh | NALP1 inh | TbMetRS inhib | NALP3 yeast inh | MC4R ag barr | NALP3 yeast conf | Casp1-ASC yeast | NALP3 yeast rt
Clc1ccc(OCc2nnnn2-c2ccccc2)cc1 | 4.8 | 1.4 | -35.2 | -1.1 | -114.3 | -0.9 | -41.1 | / | /
Cc1cc(C)n2ncc(-c3cccc(Br)c3)c2n1 | -10.9 | -0.6 | 4.7 | -0.8 | 50.5* | -1.2 | 61.6* | 31.0 | 24.4
Fc1ccccc1-c1nc2ccccc2[nH]1 | -2.5 | -8.6 | 22.4 | -1.5 | 60.4* | -0.6 | 57.8* | 53.9* | 59.5*
CCOC(=O)N1C(=O)C2(CCCCC2)N(c2ccccc2Cl)C1=S | 2.1 | -1.7 | 38.3 | 0.7 | 63.8* | 1.8 | 67.2* | 34.0 | 50.6*
C[C@H](CO)N1C[C@H](C)[C@@H](CN(C)Cc2ccc3c(c2)OCCN3C)OCc2cnnn2CCCC1=O | 5.9 | / | / | -1.0 | / | -1.5 | / | / | /
O=C(CCn1c(=O)[nH]c2ccccc2c1=O)N1CCN(c2cccc(C(F)(F)F)c2)CC1 | 8.9 | -0.3 | -31.1 | -1.2 | 15.7 | 2.2 | / | / | /
Cc1cccc(C)c1NC(=O)C(c1ccccc1)n1c(-c2ccccc2)nc2ccccc21 (centres undefined) | / | / | / | -0.1 | / | / | / | / | /
c1ccc(Sc2cccc3ccccc23)c(CNC2=NCCN2)c1 | 11.8 | -0.2 | 78.2* | -0.6 | 73.7* | -2.6 | 62.9* | 48.9 | 69.7*
CCN(C(=O)CSc1nnc(-c2ccccc2Br)o1)C1CCS(=O)(=O)C1 (centres undefined) | -1.2 | -0.5 | -24.3 | -1.1 | -3.2 | 4.2 | / | / | /
Cc1csc(=NC(=O)c2ccccc2)n1C | -4.8 | -4.2 | 2.0 | -0.4 | 61.6* | -1.4 | 74.8* | 73.2* | 68.5*
CC(C)Cn1c(=S)[nH]c2cc(C(=O)O)ccc2c1=O | 3.9 | 1.3 | / | 0.1 | 9.9 | -0.3 | / | / | /
O=C(Cn1c(=O)oc2ccccc21)Nc1ccc(F)cc1 | 7.3 | 0.7 | 24.6 | -0.2 | 9.0 | -0.7 | / | / | /
Cc1ccc(-n2c(SCCN)nnc2-c2cccc(C)c2)cc1 | -4.0 | 0.8 | / | -0.9 | 77.7* | -3.9 | 78.2* | / | /
COc1cccc(C(C[N+](=O)[O-])c2c(C)[nH]n(-c3ccccc3)c2=O)c1 (centres undefined) | 9.7 | 2.5 | 84.7* | 0.1 | 51.9* | -2.8 | 58.1* | 20.6 | 22.0
NNC(=O)c1c(O)c2cccc3c2n(c1=O)CCC3 | 17.6 | 0.1 | 14.7 | 2.0 | 62.1* | 0.2 | 76.2* | 52.2* | 52.0*
